# Measured values published in ChEMBL document CHEMBL2384977, “Synthesis and biological evaluation of novel styryl benzimidazole derivatives as probes for imaging of neurofibrillary tangles in Alzheimer's disease” (Bioorg Med Chem, 2013).
# Calls of active or inactive are those of the source. The rule behind the calls is not given here.
# Assays:
# [1] = system: Brain; experiment: Ratio of drug level in ddY mouse brain at 13.2 to 20.6 kBq, iv measured at 2 mins to drug level in ddY mouse brain at 13.2 to 20.6 kBq, iv measured at 60 mins; assay type: ADME, organism-based; conditions: in vivo
# In short: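 Tail-vein injection of the 125I tracer (13.2–20.6 kBq, saline with ethanol) into male 5-week-old ddY mice. The ratio is brain uptake (%ID/g) at 2 min divided by brain uptake at 60 min, from groups of 5 animals.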
# [2] = species on record: Homo sapiens; experiment: Selectivity ratio of Kd(app) for amyloid beta (1 to 42) (unknown origin) aggregates to Kd(app) for recombinant human tau (441 amino acid residues) aggregates
# In short: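 Human 441-aa tau, expressed in E. coli, was aggregated at 1 mg/mL (MES pH 6.8, 0.1 mg/mL heparin, 37 °C, 3 days, shaking). Aβ1–42 was aggregated at 0.25 mg/mL (PBS pH 7.4, 37 °C, 42 h). Aggregates were incubated 30 min at room temperature with ligand, and fluorescence read at ex 440 nm, em 510 nm (tau) or 480 nm (Aβ). Apparent Kd came from saturation curves over six independent experiments, and the ratio is Kd(Aβ)/Kd(tau).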
# [3] = target: T1, Amyloid-beta precursor protein (Homo sapiens, UniProt P05067); experiment: Binding affinity to amyloid beta (1 to 42) (unknown origin) aggregates assessed as apparent dissociation constant after 30 mins by fluorescence spectroscopic analysis; conditions: read-out: Kd(app)
# T1 sequence (P05067 whole entry): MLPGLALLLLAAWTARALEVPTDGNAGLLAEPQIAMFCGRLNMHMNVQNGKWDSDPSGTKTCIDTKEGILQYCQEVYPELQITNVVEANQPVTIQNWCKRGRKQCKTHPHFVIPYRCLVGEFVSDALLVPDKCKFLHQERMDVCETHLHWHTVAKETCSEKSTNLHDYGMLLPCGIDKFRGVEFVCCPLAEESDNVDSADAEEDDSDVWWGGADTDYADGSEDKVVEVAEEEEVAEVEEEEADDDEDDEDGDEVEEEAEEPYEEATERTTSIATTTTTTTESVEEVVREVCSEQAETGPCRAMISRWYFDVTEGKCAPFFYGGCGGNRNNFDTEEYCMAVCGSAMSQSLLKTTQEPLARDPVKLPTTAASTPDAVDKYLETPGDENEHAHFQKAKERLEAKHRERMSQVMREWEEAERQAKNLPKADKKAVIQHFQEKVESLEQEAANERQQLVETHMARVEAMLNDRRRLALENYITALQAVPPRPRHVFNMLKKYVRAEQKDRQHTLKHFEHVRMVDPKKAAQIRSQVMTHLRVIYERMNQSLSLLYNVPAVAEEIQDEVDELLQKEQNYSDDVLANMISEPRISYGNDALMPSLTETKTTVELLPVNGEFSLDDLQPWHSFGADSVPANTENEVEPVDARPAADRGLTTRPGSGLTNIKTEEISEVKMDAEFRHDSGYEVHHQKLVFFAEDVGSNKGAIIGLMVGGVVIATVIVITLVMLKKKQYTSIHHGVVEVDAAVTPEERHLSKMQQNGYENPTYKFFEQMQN
# In short: (§1)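 Tau: human 441-aa tau expressed in E. coli, aggregated at 1 mg/mL in MES buffer pH 6.8 with 0.1 mg/mL heparin, 37 °C for 3 days with shaking. Abeta1-42 aggregated at 0.25 mg/mL in PBS pH 7.4, 37 °C for 42 h with shaking. Aggregates at final 10 µg/mL were incubated with ligand (final 0.02–10 µM) for 30 min at room temperature. Apparent Kd was taken from fluorescence saturation curves at ex 440 nm, em 510 nm (tau) or em 480 nm (Abeta). Mean ± SEM of six independent experiments.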
# [4] = target: T2, Microtubule-associated protein tau (Homo sapiens, UniProt P10636); experiment: Binding affinity to recombinant human tau (441 amino acid residues) aggregates expressed in Escherichia coli assessed as apparent dissociation constant after 30 mins by fluorescence spectroscopic analysis; conditions: read-out: Kd(app); in short: as §1
# T2 sequence (P10636 whole entry): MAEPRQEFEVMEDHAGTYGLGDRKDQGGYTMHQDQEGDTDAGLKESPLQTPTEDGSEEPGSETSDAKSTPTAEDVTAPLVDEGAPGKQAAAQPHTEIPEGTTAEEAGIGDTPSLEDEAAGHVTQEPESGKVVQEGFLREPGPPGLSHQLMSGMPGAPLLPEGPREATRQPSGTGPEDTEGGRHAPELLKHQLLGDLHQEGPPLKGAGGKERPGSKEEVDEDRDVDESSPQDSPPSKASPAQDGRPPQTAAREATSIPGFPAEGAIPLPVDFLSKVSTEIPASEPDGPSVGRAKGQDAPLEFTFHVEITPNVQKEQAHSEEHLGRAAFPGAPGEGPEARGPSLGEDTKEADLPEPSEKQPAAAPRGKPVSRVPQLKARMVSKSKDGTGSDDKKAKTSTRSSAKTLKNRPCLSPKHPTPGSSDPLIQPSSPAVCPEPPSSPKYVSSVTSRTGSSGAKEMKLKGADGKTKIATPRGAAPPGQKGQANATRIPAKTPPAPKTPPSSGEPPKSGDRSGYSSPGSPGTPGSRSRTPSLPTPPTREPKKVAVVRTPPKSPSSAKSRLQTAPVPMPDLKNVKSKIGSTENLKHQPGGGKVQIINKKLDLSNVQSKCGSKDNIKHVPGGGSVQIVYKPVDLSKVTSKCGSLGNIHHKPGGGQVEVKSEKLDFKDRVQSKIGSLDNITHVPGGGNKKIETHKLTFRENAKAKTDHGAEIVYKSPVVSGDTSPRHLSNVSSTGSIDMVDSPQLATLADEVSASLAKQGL
# [5] = target: T2, Microtubule-associated protein tau; experiment: Binding affinity to hyperphosphorylated tau protein in alzheimer disease patient brain by immunohistochemical staining analysis; conditions: tested as the 125I-labelled form
# In short: (§2)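 Autoradiography on 6-µm deparaffinized paraffin serial sections from an autopsy-confirmed AD case; control brain section also run. [125I]SBIM-3 (92.5 kBq/100 µL) for 1 h at room temperature, 50% EtOH for 2 h, water wash 30 s, then imaging plate exposure overnight. Labelling was compared with adjacent sections immunostained for phospho-tau (AT8) or Aβ1–42 (BC05).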
# [6] = target: T1, Amyloid-beta precursor protein; experiment: Binding affinity to amyloid beta (1 to 42) in alzheimer disease patient brain by immunohistochemical staining analysis; conditions: tested as the 125I-labelled form; in short: as §2
# [7] = target: T2, Microtubule-associated protein tau; experiment: Binding affinity to hyperphosphorylated tau protein in entorhinal cortex of alzheimer disease patient brain at 300 uM after 30 mins by fluorescence microscopic analysis; assay type: tissue-based
# In short: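 Deparaffinized entorhinal cortex section from the same AD patient, incubated 30 min with ligand in 50% ethanol, then washed 30 s in ethanol. Imaged by fluorescence microscopy (excitation 450–490 nm, emission 510–560 nm). Spots were matched to Thioflavin S staining of the same patient's section.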
Structure (SMILES),Ratio [1],Selectivity ratio [2],Kd [3] [nM],Kd [4] [nM],Activity [5],Activity [6],Activity [7]
Nc1ccc(/N=N/c2nc3ccc([125I])cc3s2)cc1,0.3,–,–,–,–,–,–
CN(C)c1ccc(/C=C/c2nc3ccc(I)cc3[nH]2)cc1,–,2.73,820,300,Active,Active,Active
